According to ChEMBL document CHEMBL1130156, “Evolution of the Dmt-Tic pharmacophore: N-terminal methylated derivatives with extraordinary delta opioid antagonist activity” (J Med Chem, 1997):
Calls of active or inactive are those of the source. The calls are words filed in the database; no cut-off is given here. Where a SMILES comes first, the peptide text is derived from it. [ ]: non-standard residue; d: D form. ξ: configuration not given here. Dmt = Cc1cc(O)cc(C)c1C[C@H](N)C(=O)O; NMeY = CN[CH](Cc1ccc(O)cc1)C(=O)O; Tic = O=C(O)[CH]1Cc2ccccc2CN1; ξTic = O=C(O)C1Cc2ccccc2CN1

Key:
[1] = target: Opioid receptors; mu & delta (Rattus norvegicus) (UniProt P33533+P33535); assay: Ratio of the affinity for delta and mu opioid receptors (Ki mu/Ki delta) shows delta opioid receptor selectivity; type: protein assay
Sequence of Opioid receptors; mu & delta (Rattus norvegicus) (P33533 whole entry, looked up): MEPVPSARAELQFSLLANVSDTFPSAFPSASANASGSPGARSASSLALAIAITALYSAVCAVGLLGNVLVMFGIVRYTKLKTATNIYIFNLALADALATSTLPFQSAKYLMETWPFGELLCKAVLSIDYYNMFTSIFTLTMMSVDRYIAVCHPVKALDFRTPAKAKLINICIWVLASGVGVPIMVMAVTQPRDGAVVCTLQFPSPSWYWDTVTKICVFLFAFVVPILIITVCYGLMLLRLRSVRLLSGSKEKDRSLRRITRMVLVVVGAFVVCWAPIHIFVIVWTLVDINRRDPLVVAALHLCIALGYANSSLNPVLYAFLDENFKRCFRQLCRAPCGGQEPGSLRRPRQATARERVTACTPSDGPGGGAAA
Sequence of Opioid receptors; mu & delta (Rattus norvegicus) (P33535 whole entry, looked up): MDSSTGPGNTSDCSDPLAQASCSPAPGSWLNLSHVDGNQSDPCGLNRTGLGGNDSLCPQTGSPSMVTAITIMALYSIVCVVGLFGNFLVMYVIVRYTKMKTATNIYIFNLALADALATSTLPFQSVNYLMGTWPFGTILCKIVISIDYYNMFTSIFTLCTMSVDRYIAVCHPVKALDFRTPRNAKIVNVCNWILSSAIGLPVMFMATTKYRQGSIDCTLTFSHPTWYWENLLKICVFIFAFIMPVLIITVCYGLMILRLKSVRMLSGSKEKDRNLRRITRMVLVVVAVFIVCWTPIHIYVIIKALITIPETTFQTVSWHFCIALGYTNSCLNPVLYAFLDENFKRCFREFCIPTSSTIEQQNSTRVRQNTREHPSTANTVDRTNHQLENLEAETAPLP

[2] = target: T1, Delta-type opioid receptor (Rattus norvegicus, UniProt P33533); assay: Binding affinity for Opioid receptor delta 1 by displacement of [3H]- DPDPE
T1 sequence (P33533 whole entry): as the sequence (P33533 whole entry, looked up) above
In short: (§1)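 Rat brain (Sprague–Dawley, minus cerebellum) synaptosomal membranes, preincubated to strip endogenous opioids. Equilibrium displacement of [3H]DPDPE (δ) or [3H]DAGO (μ); nonspecific binding defined with 2 μM unlabeled ligand. Peptides spanned 3–4 log units.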

[3] = target: T2, Mu-type opioid receptor (Cavia porcellus, UniProt P97266); assay: Inhibitory activity against Opioid receptor mu 1 in an in vitro guinea pig ileum assay; type: tissue-based
T2 sequence (P97266 whole entry): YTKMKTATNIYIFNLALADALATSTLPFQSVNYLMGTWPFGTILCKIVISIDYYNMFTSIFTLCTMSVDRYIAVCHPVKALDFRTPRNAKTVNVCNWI

[4] = target: Mu-type opioid receptor (Cavia porcellus) (UniProt P97266); assay: Antagonist activity against Opioid receptor mu 1 in guinea pig ileum assay; '-' indicates inactive; type: functional, tissue-based
Sequence of Mu-type opioid receptor (Cavia porcellus) (P97266 whole entry): as above
In short: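 Electrically stimulated mouse vas deferens or guinea pig ileum strips in Krebs' solution; agonist concentration–response curves run without and with rising antagonist concentrations; pA2 by Schild (Arunlakshana–Schild) analysis.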

[5] = target: Mu-type opioid receptor (Rattus norvegicus, UniProt P33535); assay: Binding affinity for Opioid receptor mu 1 by displacement of [3H]- DAGO
Sequence of Mu-type opioid receptor (Rattus norvegicus, UniProt P33535) (P33535 whole entry): as the sequence (P33535 whole entry, looked up) above
In short: as §1, with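 “units. Duplicates, ≥3 membrane preparations; Ki by Cheng–Prusoff; mean ± SEM, n = independent preparations.” for “units.”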

[6] = target: Delta-type opioid receptor (Mus musculus) (UniProt P32300); conditions: Vas deferens
Sequence of Delta-type opioid receptor (Mus musculus) (P32300 whole entry): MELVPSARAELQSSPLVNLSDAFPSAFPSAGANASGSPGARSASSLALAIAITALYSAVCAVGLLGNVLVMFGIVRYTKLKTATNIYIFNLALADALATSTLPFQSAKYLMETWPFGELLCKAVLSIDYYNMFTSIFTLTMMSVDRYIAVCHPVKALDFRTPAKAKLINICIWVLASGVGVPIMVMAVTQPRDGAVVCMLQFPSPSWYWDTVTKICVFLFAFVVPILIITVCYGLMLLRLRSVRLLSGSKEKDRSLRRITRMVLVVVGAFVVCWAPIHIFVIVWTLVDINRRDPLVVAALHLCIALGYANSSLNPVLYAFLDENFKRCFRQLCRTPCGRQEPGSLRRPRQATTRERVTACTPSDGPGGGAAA

[7] = tested on: Delta-type opioid receptor; assay: GPI/MVD ratio is based on Ke (antilog of pA2 value of antagonistic activity of compound for delta opioid receptor) and IC50 values; type: functional
[8] = target: Delta-type opioid receptor (Mus musculus, UniProt P32300); assay: Antagonist activity against Opioid receptor delta 1 in mouse vas deferens assay
Sequence of Delta-type opioid receptor (Mus musculus, UniProt P32300) (P32300 whole entry): as above

[9] = target: Delta-type opioid receptor (Mus musculus) (UniProt P32300); conditions: Vas deferens; remark: listed apart in the source
[10] = target: T2, Mu-type opioid receptor; assay: Inhibitory activity against Opioid receptor mu 1 in an in vitro guinea pig ileum assay; '-' indicates inactive; type: tissue-based
[11] = target: Mu-type opioid receptor (Cavia porcellus) (UniProt P97266); conditions: Ileum
[12] = target: T2, Mu-type opioid receptor; assay: Antagonist activity against Opioid receptor mu 1 iin a guinea pig ileum assay
[13] = target: T1, Delta-type opioid receptor; assay: Agonist activity for Opioid receptor delta 1; type: functional

For `Cc1cc(O)cc(C)c1C[C@@H](N)C(=O)N1Cc2ccccc2C[C@H]1C(=O)N[C@@H](C)C(=O)O`, the Ratio [1] was 197, the Ki [2] was 13 nM and the IC50 [3] was over 10000 nM. The pA2 [4] was “inactive”, the Ki [5] was 2560 nM and the pA2 [6] was 6.9. For the same molecule, the Ratio [7] was over 88.
Work on `Cc1cc(O)cc(C)c1C[C@H](N)C(=O)N1Cc2ccccc2CC1C(N)=O` (some centres undefined) (H-[Dmt]-[ξTic]-NH2) yielded a Ki [2] of 1.22 nM.
For `CN(C)[C@@H](Cc1ccc(O)cc1)C(=O)N1Cc2ccccc2CC1C(=O)O` (some centres undefined), the Ratio [1] was 265, the Ki [2] was 43.5 nM and the Ki [5] was 11500 nM.
For `CN[C@@H](Cc1c(C)cc(O)cc1C)C(=O)N1Cc2ccccc2CC1C(=O)O` (some centres undefined), the Ratio [1] was 1870, the Ki [2] was 0.203 nM and the IC50 [3] was over 10000 nM. The Kb [8] was 3.16 nM, the pA2 [4] was “inactive” and the Ki [5] was 379 nM. It also gave a Ratio [7] of over 3570.
In the case of `CN[C@H](Cc1c(C)cc(O)cc1C)C(=O)N1Cc2ccccc2CC1C(N)=O` (some centres undefined), the Ratio [1] is reported as 119, the Ki [2] is reported as 11.2 nM and the pA2 [9] is reported as “inactive”. For the same molecule, the IC50 [10] was “Not Active”, the pA2 [4] was “inactive” and the Ki [5] was 1330 nM.
In the case of `CN[C@@H](Cc1c(C)cc(O)cc1C)C(=O)N1Cc2ccccc2CC1C(N)=O` (some centres undefined), the Ratio [1] is reported as 2490, the Ki [2] is reported as 0.383 nM and the IC50 [3] is reported as over 10000 nM. It also gave a Kb [8] of 2.51 nM, a Ki [5] of 955 nM and a Ratio [7] of over 4550.
In the case of `Oc1ccc2c3c1O[C@H]1c4[nH]c5ccccc5c4C[C@@]4(O)[C@@H](C2)N(CC2CC2)CC[C@]314` [NALTRINDOLE], the IC50 [10] is reported as “Not Active”, the pA2 [6] is reported as 9.2 and the pA2 [11] is reported as 7.3. The Ratio [7] was 76.
`CN[C@H](Cc1c(C)cc(O)cc1C)C(=O)N1Cc2ccccc2CC1C(=O)O` (some centres undefined) was tested, and the Ratio [1] was 628, the Ki [2] was 3.19 nM and the IC50 [3] was over 10000 nM. The Kb [8] was 158 nM, the pA2 [4] was “inactive” and the Ki [5] was 2000 nM. It also gave a Ratio [7] of over 71.
For `Cc1cc(O)cc(C)c1C[C@@H](C(=O)N1Cc2ccccc2CC1C(N)=O)N(C)C` (some centres undefined), the Ratio [1] was 1660, the Ki [2] was 0.309 nM and the IC50 [10] was “Not Active”. It also gave a Kb [8] of 0.126 nM, a Kb [12] of 501 nM and a Ki [5] of 511 nM. The Ratio [7] was 4500.
`CNC(Cc1ccc(O)cc1)C(=O)N1Cc2ccccc2CC1C(=O)O` (centres undefined) (H-[NMeY]-[Tic]-OH; configuration not given here) gave a Ratio [1] of 166, a Ki [2] of 74.7 nM and a Ki [5] of 12400 nM.
`Cc1cc(O)cc(C)c1C[C@@H](C(=O)N1Cc2ccccc2CC1C(=O)O)N(C)C` (some centres undefined) was tested, and the Ratio [1] was 20600, the Ki [2] was 0.118 nM and the IC50 [10] was “Not Active”. It also gave a Kb [8] of 0.398 nM, a Kb [12] of 1580 nM and a Ki [5] of 2440 nM. It also gave a Ratio [7] of 5640.
In the case of `Cc1cc(O)cc(C)c1C[C@H](C(=O)N1Cc2ccccc2CC1C(=O)O)N(C)C` (some centres undefined), the Ratio [1] is reported as 2280, the Ki [2] is reported as 5.74 nM and the IC50 [3] is reported as over 10000 nM. For the same molecule, the Kb [8] was 2.51 nM, the pA2 [4] was “inactive” and the Ki [5] was 13100 nM. It also gave a Ratio [7] of over 4200.
For `N[C@@H](Cc1ccc(O)cc1)C(=O)N1Cc2ccccc2C[C@H]1C(=O)O` (H-Tyr-[Tic]-OH), the Ratio [1] was 148, the Ki [2] was 192 nM and the Ki [5] was 28400 nM.
In the case of `Cc1cc(O)cc(C)c1CC(C)C(=O)N1Cc2ccccc2CC1C(=O)O` (centres undefined), the Ratio [1] is reported as 55, the Ki [2] is reported as 1300 nM and the Ki [5] is reported as 71400 nM.
`Cc1cc(O)cc(C)c1C[C@H](N)C(=O)N1Cc2ccccc2C[C@H]1C(=O)NC(C)C(=O)O` (some centres undefined) was tested, and the Ratio [1] was 20400, the pA2 [4] was “inactive” and the pA2 [6] was 8.4. For the same molecule, the Ratio [7] was over 2500.
`Cc1cc(O)cc(C)c1C[C@H](C(=O)N1Cc2ccccc2C[C@H]1C(=O)N[C@@H](C)C(=O)O)N(C)C` gave a Ratio [1] of 176, a Ki [2] of 108 nM and a Ki [5] of 19000 nM.
`Cc1cc(O)cc(C)c1CC(N)C(=O)N1Cc2ccccc2C[C@H]1C(=O)O` (single isomer, unassigned) was tested, and the pA2 [9] was “inactive”, the IC50 [10] was “Not Active” and the pA2 [4] was “inactive”. It also gave a Ki [5] of 11000 nM.
`CC(C)[C@H](NC(=O)[C@H](CC(=O)O)NC(=O)[C@H](Cc1ccccc1)NC(=O)[C@@H](C)NC(=O)[C@@H](N)Cc1ccc(O)cc1)C(=O)N[C@H](C(=O)NCC(N)=O)C(C)C` [DELTORPHIN C] was tested, and the IC50 [13] was 0.54 nM.
With `Cc1cc(O)cc(C)c1C[C@@H](C(=O)N1Cc2ccccc2C[C@H]1C(=O)N[C@@H](C)C(=O)O)N(C)C` the Ratio [1] was 20000, the Ki [2] was 0.0755 nM and the IC50 [10] was “Not Active”. The Kb [8] was 0.251 nM, the Kb [12] was 1580 nM and the Ki [5] was 1520 nM. For the same molecule, the Ratio [7] was 7180.
Molecule `Cc1cc(O)cc(C)c1C[C@H](N)C(=O)N1Cc2ccccc2C[C@H]1C(=O)N[C@@H](C)C(=O)O` has an IC50 [3] of over 10000 nM.
Molecule `CN[C@@H](Cc1c(C)cc(O)cc1C)C(=O)N1Cc2ccccc2C[C@H]1C(=O)N[C@@H](C)C(=O)O` has a Ratio [1] of 43000, a Ki [2] of 0.136 nM and an IC50 [3] of over 10000 nM. For the same molecule, the Kb [8] was 1.58 nM, the pA2 [4] was “inactive” and the Ki [5] was 5850 nM. It also gave a Ratio [7] of over 7100.
`Cc1cc(O)cc(C)c1C[C@H](N)C(=O)N1Cc2ccccc2C[C@H]1C(=O)O` was tested, and the IC50 [3] was over 10000 nM, the pA2 [4] was “inactive” and the pA2 [6] was 8.2.
In the case of `CN[C@H](Cc1c(C)cc(O)cc1C)C(=O)N1Cc2ccccc2C[C@H]1C(=O)N[C@@H](C)C(=O)O`, the Ratio [1] is reported as 181, the Ki [2] is reported as 106 nM and the Ki [5] is reported as 19200 nM.
